MPTP block – blocks calcium-induced mitochondrial swelling; isolated mouse mitochondria, Ca2+ swelling absorbance, 30 min; inhibition, % at 10 µM; hit rate 1.4% among 360,000; AID 602449;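 active = inhibition of 50% or more, scaled per plate between neutral and stimulator controls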;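 note: 0% = DMSO wells given calcium and 100% = 1 mM EGTA wells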
V-ATPase pH – regulators of yeast V-ATPase proton transport; S. cerevisiae, pHLuorin cytosolic pH fluorescence; response, % at 10 µM; hit rate 0.37% among 350,000; in the data active = response mostly above about 7.3%, no sharp cut-off; inactive = mostly below about 5.4%; note: actives read high
rCAG binder – r(CAG) repeat RNA binding; TO-PRO-1 dye displacement fluorescence; inhibition, % at 3 µM; hit rate 1.3% among 370,000;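 active = inhibition above the plate cutoff, the mean of all test compounds on that plate plus 3 SD, cut at about 35% in these data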;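 note: 0% = DMSO alone and 100% = 100 µM mitoxantrone as full dye displacement; higher means more dye released from RNA so lower well fluorescence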
Beta2AR agonist – activates human beta-2 adrenergic receptor causing internalization; hit rate 0.43% among 340,000; AID 504454; response, % (test concentration not listed); P07550; Am2.2-beta2AR cells, FAP receptor internalization, flow cytometry;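 active = response above a set limit, near 3 SD of response in nonfluorescent compounds, cut at about 42% in these data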
Target sequence (P07550 whole entry, looked up): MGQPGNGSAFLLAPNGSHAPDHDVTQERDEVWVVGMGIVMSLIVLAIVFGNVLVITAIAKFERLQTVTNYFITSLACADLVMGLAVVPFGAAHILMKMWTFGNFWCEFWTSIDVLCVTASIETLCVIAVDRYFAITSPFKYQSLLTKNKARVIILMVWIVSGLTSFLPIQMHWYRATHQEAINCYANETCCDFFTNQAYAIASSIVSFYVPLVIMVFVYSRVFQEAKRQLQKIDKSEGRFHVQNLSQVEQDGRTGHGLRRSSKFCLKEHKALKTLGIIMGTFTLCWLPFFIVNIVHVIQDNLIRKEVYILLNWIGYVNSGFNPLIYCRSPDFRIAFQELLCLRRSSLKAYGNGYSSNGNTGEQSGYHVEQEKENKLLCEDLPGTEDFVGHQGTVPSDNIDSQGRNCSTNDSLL
T cell HTS – modulates CD8 T cell binding to vesicles; 2C CD8+ T cell-vesicle binding, flow cytometry; stronger effect = lower value; response (vesicle binding), % at 7 µM; hit rate 0.068% among 330,000;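 active = response, share of CD8 T cells binding vesicles, and their 90th percentile fluorescence all below set limits, cut at about 80% in these data, passing the limit was not always enough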;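 note: values below 100% mean blocked vesicle binding to the CD8+ T cells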
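System: murine 2C transgenic CD8+ T lymphocytes; also added: QL9-loaded Drosophila micro-vesicles; times: binding 1.5 h at 37 °C; measured by: flow cytometry, PE anti-B7-1 (FL2) versus Alexa647 anti-CD8 (FL8), PFA-fixed; control set: Peptide-free naked vesicles (low) and QL9 vesicles with 0.7% DMSO vehicle (high)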
Granule exo inh – lytic granule exocytosis inhibition | inhibition, % at 10 µM | TALL-104 LAMP-1 surface exposure, flow cytometry; cells stimulated with thapsigargin and PMA | hit rate 0.66% among 360,000;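 active = inhibition above about 55%, limit read from the data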
MPTP counter – mitochondrial membrane potential, counter-screen. shares compounds with MPTP block. isolated mitochondria, Rhodamine 123 fluorescence. inhibition, % at 10 µM. hit rate 78% among 5,000. AID 624504; in the data active = inhibition above about 22%;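 note: 0% = DMSO vehicle and 100% = positive control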
MPTP abs DR – dose response confirmation of mitochondrial permeability transition pore inhibitors | shares compounds with MPTP block | isolated mitochondria swelling, absorbance | IC50, µM | hit rate 58% among 780 | AID 651561; in the data active = IC50 below about 20 µM
MPTP counter DR – MPTP inhibitor counter-screen activity, dose response; hit rate 49% among 780; IC50, µM; shares compounds with MPTP block; isolated mitochondria counterscreen, fluorescence read-out; in the data active = IC50 below about 80 µM
* marks the source's active call; other numbers are inactive results; i = inactive; / = no result shown; ! = not confirmed by another sample. Sampled rows, rich in hits. Any-hit rate of the full collection: about 3.8%.

SMILES	MPTP block	V-ATPase pH	rCAG binder	Beta2AR agonist	T cell HTS	Granule exo inh	MPTP counter	others
FC(F)Oc1ccc(NC(=S)NCc2ccccc2)cc1	79*	-1	-2	0	375	-8	81*
COc1ccccc1N(C)S(=O)(=O)c1ccc(C(=O)OCC(=O)NCc2ccco2)cc1	51*	-1	-6	16	479	-2	-1	MPTP abs DR=>100;MPTP counter DR=>80
CCN1/C(=C/C=C/C=C/C=C/c2sc3ccccc3[n+]2CC)Sc2ccccc21	1	-4	6	-6	139	-50	/
Cc1noc(C)c1S(=O)(=O)N(C)C[C@@H]1OCc2cnnn2CCCC(=O)N([C@@H](C)CO)C[C@@H]1C	/	/	3	/	/	/	/
CCCCc1ccc(N/C(N)=N/c2nc(C)cc(C)n2)cc1	87*	0	18	1	716	0	89*
CC(=O)N1CCN(C(=O)CCn2nnc3ccccc32)CC1	/	/	0	/	/	/	/
O=C(CCN1C(=O)/C(=C/c2ccccc2)SC1=S)N1CCCCCC1	77*	2	1	0	274	3	82*
CC(=O)NC(c1ccc([N+](=O)[O-])cc1)c1c(O)ccc2ccccc12 (configuration not stated)	12	-4	2	6	141	-2	/
COc1cc([N+](=O)[O-])cc(/C=N/NC(=O)c2ccc(NC(=O)c3ccc(C)cc3)cc2)c1O	112*	-3	6	36	/	2	1
C=CCc1c(C)nc(-c2ccccc2)nc1Nc1ccccc1O	60*	2	7	-343	818	12	63*
Cc1ccc(S(=O)(=O)N2CCCC(C(=O)Nc3c(C)n(C)n(-c4ccccc4)c3=O)C2)cc1 (configuration not stated)	/	/	-1	/	/	/	/
CCOC(=O)/C(=C\Nc1ccccc1C(F)(F)F)Sc1ncc(C(F)(F)F)cc1Cl	95*	1	0	-6	512	1	1	MPTP abs DR=i;MPTP counter DR=>80
COc1ccc2nc(N=Nc3ccc(N(C)C)cc3)sc2c1	8	0	5	8	/	1	/
CC1CCN(C(=O)N2c3ccccc3Sc3ccccc32)CC1	65*	2	-4	25	184	-1	34*
CN(C)S(=O)(=O)c1cccc(CSCc2cccc(S(=O)(=O)N(C)C)c2)c1	79*	-8	3	-8	210	44	88*
O=C(O)CC(C(=O)O)N1C(=O)/C(=C/C=C/c2ccco2)SC1=S (configuration not stated)	2	-2	34	1	310	-2	/
CCOc1cc(CNCCO)cc(Br)c1OCc1ccccc1Cl	82*	0	-1	31	330	11	20*
COc1ccc(OC)c(NC(=O)CSc2ncnc3c2cnn3-c2ccccc2Cl)c1	84*	2	/	-87	483	11	82*
COc1ccc(NC(=O)Nc2cccs2)cc1Cl	74*	5	10	-7	200	-3	80*
O=C(CCN1C(=O)/C(=C/c2cccc(Br)c2)SC1=S)NNC(=O)c1cccnc1	4	-5	/	11	94	1	/
CCN(CCC(=O)Nc1ccc(Br)c(C)c1)Cc1ccccc1	80*	-1	-9	3	350	4	5	MPTP abs DR=i;MPTP counter DR=28*
CC1=C([N+](=O)[O-])C(c2cccc(Br)c2)C2=C(N1)c1ccccc1C2=O (configuration not stated)	85*	5	22	19	174	4	58*
COc1cc(NC(=O)COc2ccc3c(C)cc(=O)oc3c2C)cc(OC)c1OC	1	3	-2	11	283	-10	/
Cc1cc(/C=C2/SC(=S)N(c3cccc(Cl)c3)C2=O)c(C)n1-c1cccnc1	63*	2	3	6	320	6	78*
C[C@H](O)[C@@H]1C(=O)N2CCc3c([nH]c4c(-c5ccc6c(c5)OCO6)cccc34)[C@@H]2C[C@@H]1N(C)C(=O)c1ccccc1F	/	/	13	/	/	/	/
SMILES	MPTP block	V-ATPase pH	rCAG binder	Beta2AR agonist	T cell HTS	Granule exo inh	MPTP counter	others
CN1CCN(CC(=O)N2c3ccccc3C(C)(c3ccccc3)CC2(C)C)CC1 (configuration not stated)	74*	-1	/	8	330	4	-9	MPTP abs DR=i;MPTP counter DR=>80
COCCCNC(=O)C[C@H]1C[C@@]2(C(=O)OC)C(=C[C@H](C(C)C)O[C@@H]2C2CC2)N(Cc2cccc3ccccc23)C1=O	/	/	5	/	/	/	/
Cc1cccc(CS(=O)(=O)c2ncc(Cl)c(C(=O)Nc3c(C)cccc3C)n2)c1	2	-1	0	30	217	55	/
COCCCNCCOc1ccc(C(C)(C)c2ccccc2)cc1	97*	3	0	13	98	5	-7	MPTP abs DR=5.7*;MPTP counter DR=>80
O=C(Nc1ccc(S(=O)(=O)N2CCCC2)cc1)c1cnccn1	-1	1	-2	10	322	3	/
Cc1ccc(Cn2cc(CN(C(C)(C)C)S(=O)(=O)c3ccc(F)cc3Br)nn2)cc1	/	/	6	/	/	/	/
O=C(Nc1ccccc1)Nc1ccc(Br)cc1F	53*	-3	3	5	351	4	84*
CCC(=O)Nc1ccc(S(=O)(=O)N2CCC(c3nc4ccccc4[nH]3)CC2)cc1	-1	-2	2	-12	488	-22	/
CCN1CCN(c2cc(-c3ccccc3)nc3cc(-c4cccc(F)c4)nn23)CC1	99*	-6	3	22	695	30	-23	MPTP abs DR=11*;MPTP counter DR=>80
COC(=O)[C@]12C[C@H](CC(=O)N3CCCC3)C(=O)N(Cc3ccc(Cl)cc3Cl)C1=C[C@H](COCc1ccccc1)O[C@@H]2C	/	/	8	/	/	/	/
Cn1c(-c2ccc(Br)o2)nc2cc(Br)ccc21	64*	2	1	-3	270	-2	-8	MPTP abs DR=i;MPTP counter DR=>80
O=C(Nc1cccc(Cl)c1)N(CCN1CCOCC1)Cc1cccc(Cl)c1	85*	-5	-4	1	255	-3	91*
O=C(NC1CCCCN(Cc2ccc(Cl)cc2)C1=O)c1ccc(Cl)cc1Cl (configuration not stated)	/	/	2	/	/	/	/
C=C(C)Cn1c(SCC(=O)N/N=C/c2c(O)ccc3ccccc23)nc2ccccc2c1=O	66*	-1	7	-3	189	6	56*
COC(=O)c1ccccc1NC(=O)NCC1CCN(Cc2ccc(OC)cc2)CC1	/	/	2	/	/	/	/
O=C(c1ccco1)N1CCN(c2nc(C3CC3)nc3c2nnn3Cc2ccccc2Cl)CC1	0	1	3	0	412	0	/
COc1ccc(NC(=O)N2CCN(c3nc(-c4cccc(OC)c4)cs3)CC2)cc1	2	-4	9	14	231	0	/
COc1ccc(/C(C)=N/NC(=O)Cc2cc(=O)[nH][nH]2)cc1OC	/	/	3	/	/	/	/
